Data from PMC9748978 (RSC Advances, 2022).
Like-named read-outs stand apart in the source and are kept apart here.

Experiments:
[1] = compound, TG; cited from earlier work
[2] = Accumulation in the skin after 24 h penetration; type: in vitro ADME, pig; conditions: after 24 h of penetration from solution, porcine skin
Outline: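 Franz diffusion cells with porcine abdominal skin, PBS (pH 7.4) acceptor at 37.0 ± 0.5 °C. After 24 h penetration the skin was removed, rinsed in PBS pH 7.4, dried at room temperature, weighed, cut to the 1 cm2 diffusion area and minced. It was then extracted in methanol for 24 h at 4 °C, homogenized 3 min and centrifuged at 3500 rpm for 5 min. Supernatant was assayed by HPLC, expressed as μg IBU per g skin.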

[3] = type: in vitro ADME; conditions: pig skin; for CUM – cumulative permeation mass / Q – the percentage of the applied dose after 24 h: 24 h; for CUM – cumulative permeation mass / Q – the percentage of the applied dose after 24 h / J SS – steady-state flux / K m – skin partition coefficient / L T – lag time / K P – permeability coefficient: solution in 70% ethanol; for steady-state flux (JSS): from ethanol solution
Outline: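 Pig abdominal skin in Franz cells with 8 cm3 PBS (pH 7.4) acceptor at 37.0 ± 0.5 °C, stirred 400 rpm. Donor: 1 cm3 of about 5% solution (about 0.05 g cm−3) in 70% ethanol, stoppered. Acceptor sampled (0.3 cm3, buffer replaced) at 0.5–24 h and assayed by HPLC. Jss is the slope of cumulative mass versus time, and lag time is the x-intercept. Kp, D and Km are calculated from these. Mean ± SD, ANOVA/Tukey.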

[4] = Thermogravimetric analysis; type: physicochemical; conditions: compound, TG
Outline: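 About 5 mg samples were heated from 25 to 1000 °C on a thermobalance under nitrogen (10 ml min−1) and under air (25 ml min−1). Onset decomposition temperature was read from TG curves and maximum decomposition temperature from DTG curves.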

[5] = n-octanol/water partition coefficient, shake flask method; type: physicochemical; conditions: n-octanol–water, 25 °C
Outline: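 10 mg of compound was shaken with 5 ml n-octanol-saturated water and 5 ml water-saturated n-octanol, stirred 3 h at 25 °C, and the layers were separated. Aqueous concentration was measured by HPLC. Octanol-layer concentration was taken as total minus aqueous. log P = log C0 − log Cw.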

Solubility in water = type: physicochemical; conditions: 25 °C, 24 h
Tack = type: physicochemical; conditions: transdermal patch (cross-linked adhesive film containing the active ingredient)
Outline: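 Tested with a tensile testing machine per AFERA 4015. The patch has an acrylate copolymer adhesive matrix with the active substance added as an ethyl acetate solution, dosed on the basis of 200 mg per 140 cm2. It was coated at 250 μm on polyester film and cross-linked by UV after 10 min at 110 °C.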

[6] = type: in vitro ADME, pig; conditions: from transdermal patch

Compound: CC(C)Cc1ccc(C(C)C(=O)O)cc1 (racemic) [[IBU], (R,S)-Ibuprofen, reference compound]
- T max (maximum decomposition temperature) [1]: 218.7 °C
- T onset (the onset of the thermal degradation) [1]: 189.8 °C
- accumulation in the skin [2]: 725.49 ± 164.6184 μg IBU per g skin
- CUM – cumulative permeation mass [3]: 133.35 μg cm^−2
- Q – the percentage of the applied dose after 24 h [3]: 9.33%
- steady-state flux (JSS) [3]: 25.87 μg IBU per cm^2 h
- J SS – steady-state flux [3]: 25.87 μg cm^−2
- K m – skin partition coefficient [3]: 0.281
- L T – lag time [3]: 2.582 min

Compound: CC(C)Cc1ccc(C(C)C(=O)O)cc1.CCCOC(=O)[C@@H](N)Cc1c[nH]c2ccccc12 [[TrpOPr][IBU], L-tryptophan propyl ester ibuprofenate]
- T max (maximum decomposition temperature) [4]: 219.3 °C
- log P [5]: +1.044
- accumulation in the skin [2]: 595.41 ± 76.32 μg IBU per g skin
- CUM – cumulative permeation mass [3]: 319.22 μg cm^−2
- Q – the percentage of the applied dose after 24 h [3]: 12.42%
- J SS – steady-state flux [3]: 22.72 μg cm^−2
- K P – permeability coefficient [3]: 4418.6 ×10⁻⁶ cm/s
- K m – skin partition coefficient [3]: 0.208
- L T – lag time [3]: 2.179 min
- Solubility in water (Solubility in water): 9.396 ± 0.027 g dm^−3
- Solubility in water (as ibuprofen) (Solubility in water): 4.577 ± 0.037 g IBU per dm^3

Compound: CC(C)Cc1ccc(C(C)C(=O)[O-])cc1.[Na+] (stereo not drawn) [[IBU][Na], sodium ibuprofenate]
- Tack (Tack): 0.05 N

Compound: CC(C)Cc1ccc(C(C)C(=O)O)cc1.CCCOC(=O)[C@@H](N)Cc1ccc(O)cc1 [[TyrOPr][IBU], L-tyrosine propyl ester ibuprofenate]
- T max (maximum decomposition temperature) [4]: 209.4 °C
- T onset (the onset of the thermal degradation) [4]: 148.1 °C
- log P [5]: +1.055
- accumulation in the skin [2]: 609.35 ± 106.07 μg IBU per g skin
- CUM – cumulative permeation mass [3]: 284.27 μg cm^−2
- Q – the percentage of the applied dose after 24 h [3]: 9.51%
- J SS – steady-state flux [3]: 25.57 μg cm^−2
- K P – permeability coefficient [3]: 4971.7 ×10⁻⁶ cm/s
- K m – skin partition coefficient [3]: 0.229
- L T – lag time [3]: 2.133 min
- Solubility in water (Solubility in water): 8.569 ± 0.022 g dm^−3
- Solubility in water (as ibuprofen) (Solubility in water): 4.188 ± 0.065 g IBU per dm^3

Compound: L-histidine propyl ester bis(ibuprofenate) [[HisOPr][IBU]]
- T max (maximum decomposition temperature) [4]: 212.5 °C
- T onset (the onset of the thermal degradation) [4]: 157.5 °C
- log P [5]: +0.963
- CUM – cumulative permeation mass [3]: 335.13 μg cm^−2
- Q – the percentage of the applied dose after 24 h [3]: 7.90%
- steady-state flux (JSS) [3]: 21.33 μg IBU per cm^2 h
- J SS – steady-state flux [3]: 21.33 μg cm^−2
- K P – permeability coefficient [3]: 4143.9 ×10⁻⁶ cm/s
- K m – skin partition coefficient [3]: 0.192
- L T – lag time [3]: 2.141 min

Compound: CC(C)Cc1ccc(C(C)C(=O)O)cc1.CCCOC(=O)[C@@H](N)Cc1ccccc1 [[PheOPr][IBU], L-phenylalanine propyl ester ibuprofenate]
- delay time (lag time) [6]: about 1 h
- T max (maximum decomposition temperature) [1]: 210.4 °C
- T onset (the onset of the thermal degradation) [1]: 157.0 °C
- log P [5]: +1.021
- accumulation in the skin [2]: 602.86 ± 76.98 μg IBU per g skin
- CUM – cumulative permeation mass [3]: 454.86 μg cm^−2
- Q – the percentage of the applied dose after 24 h [3]: 15.80%
- steady-state flux (JSS) [3]: 28.01 μg IBU per cm^2 h
- J SS – steady-state flux [3]: 28.01 μg cm^−2
- K P – permeability coefficient [3]: 5446.1 ×10⁻⁶ cm/s
- K m – skin partition coefficient [3]: 0.200
- L T – lag time [3]: 1.705 min
- Solubility in water (Solubility in water): 9.481 ± 0.066 g dm^−3
- Solubility in water (as ibuprofen) (Solubility in water): 4.596 ± 0.161 g IBU per dm^3
